# Test results from ChEMBL document CHEMBL1128592, “Phenethylthiazolethiourea (PETT) compounds, a new class of HIV-1 reverse transcriptase inhibitors. 1. Synthesis and basic structure-activity relationship studies of PETT analogs” (J Med Chem, 1995).
# Key:
# [1] = biological target: Human immunodeficiency virus type 1 reverse transcriptase (Human immunodeficiency virus 1) (UniProt Q72547); assay: Concentration which reduced the cytopathic effect of HIV-1 in MT-4 infected cells; assay type: functional, cell-based
# How it was run: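 MT4 cells at 2 × 10⁵ cells/mL in RPMI 1640 with 10% FCS, penicillin and streptomycin (2 × 10⁴ cells/well). Compounds added from DMSO stocks diluted in medium (final DMSO ≤1%), then HIV-1 IIIB at 10 TCID₅₀/well. After 6 days in CO₂, surviving cells read by XTT. ED₅₀ is the concentration reducing virus cytopathic effect, mean of at least two experiments.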
# [2] = biological target: Human immunodeficiency virus type 1 reverse transcriptase (Human immunodeficiency virus 1, UniProt Q72547); assay: Inhibition of HIV-1 reverse transcriptase using rCdG as template and dGTP as substrate
# [3] = Concentration which reduced the viability of the uninfected MT-4 cells to 50% compared to untreated control cells; settings: MT4
Structure (SMILES),ED50 [1],IC50 [2],CD50 [3]
COc1ccc(OC)c(CCNC(=S)Nc2nccs2)c1,400 nM,200 nM,86 µM
Cc1ccnc2c1NC(=O)c1cccnc1N2C1CC1,150 nM,–,–
Oc1ccccc1CCNC(=S)Nc1nccs1,4000 nM,1100 nM,100 µM
CCOc1cccc(F)c1CCNC(=S)Nc1ccc(C)cn1,200 nM,4.5 nM,60 µM
S=C(NCCc1ccccn1)Nc1ccc(Br)cn1,20 nM,–,–
S=C(NCCc1ccccc1)Nc1ccc(Br)cn1,50 nM,15 nM,–
S=C(NCCc1ccccc1)Nc1nc2ccccc2s1,1100 nM,200 nM,–
COc1ccccc1CCNC(=S)Nc1nccs1,400 nM,40 nM,102 µM
FC(F)(F)c1csc(NC(=S)NCCc2ccccc2)n1,500 nM,550 nM,9 µM
Fc1cccc(F)c1CCNC(=S)Nc1nccs1,20 nM,10 nM,33 µM
CCCCCCOc1cccc(CC/N=C(\S)Nc2nccs2)c1,> 10000 nM,> 10000 nM,8 µM
CCc1csc(NC(=S)NCCc2c(F)cccc2F)n1,80 nM,5.5 nM,> 305 µM
COc1cccc(OC)c1CCNC(=S)Nc1nccs1,90 nM,90 nM,37 µM
O=C(O)c1csc(/N=C(\S)NCCc2ccccc2)n1,> 10000 nM,> 10000 nM,> 325 µM
COc1cccc(CCNC(=S)Nc2nccs2)c1,600 nM,150 nM,143 µM
CCOC(=O)c1csc(NC(=S)NCCc2ccccc2)n1,500 nM,200 nM,60 µM
S=C(NCCc1ccccc1)Nc1ncc(Cl)s1,2700 nM,2400 nM,15 µM
CCc1cc(NCc2nc3c(Cl)ccc(Cl)c3o2)c(O)nc1C [L-697661],65 nM,100 nM,114 µM
Fc1ccccc1CCNC(=S)Nc1nccs1,100 nM,60 nM,75 µM
Cc1ccc(NC(=S)NCCc2ccccc2)nc1,150 nM,30 nM,–
CC(C)=CCN1Cc2cc(Cl)cc3[nH]c(=S)n(c23)C[C@@H]1C,250 nM,200 nM,–
Cc1ccc(NC(=S)NCCc2ccccn2)nc1,300 nM,50 nM,73 µM
CC(C/N=C(\S)Nc1nccs1)c1ccccc1 (stereo not drawn),1200 nM,–,108 µM

Structure (SMILES),ED50 [1],IC50 [2],CD50 [3]
CCOc1cccc(CCNC(=S)Nc2nccs2)c1,150 nM,60 nM,91 µM
CC(Cc1ccccc1)/N=C(\S)Nc1nccs1 (stereo not drawn),> 10000 nM,> 10000 nM,87 µM
CC(C)Oc1cccc(CCNC(=S)Nc2nccs2)c1,400 nM,400 nM,16 µM
S=C(NCCc1ccccc1)Nc1ccccn1,200 nM,20 nM,–
N#Cc1csc(NC(=S)NCCc2c(F)cccc2F)n1,30 nM,6 nM,10 µM
[N-]=[N+]=Nc1ccccc1CC/N=C(\S)Nc1nccs1,100 nM,–,92 µM
Cc1csc(NC(=S)NCCc2ccccc2)n1,400 nM,100 nM,> 360 µM
Cc1cn([C@H]2C[C@H](N=[N+]=[N-])[C@@H](CO)O2)c(=O)[nH]c1=O,7 nM,–,–
CC(CNC(=S)Nc1nccs1)c1ccccc1 (stereo not drawn),–,450 nM,–
Fc1cccc(F)c1CC/N=C(\S)Nc1ccc(Br)cn1,10 nM,–,67 µM
Cc1ccc(NC(=S)NCCc2c(F)cccc2F)nc1,10 nM,3 nM,> 325 µM
S=C(NCCc1ccccc1)Nc1cc[nH]n1,> 10000 nM,> 10000 nM,122 µM
COc1ccc(Br)cc1CCNC(=S)Nc1nccs1,50 nM,30 nM,94 µM
Fc1cccc(F)c1CCNC(=S)Nc1ccc(Br)cn1,–,1 nM,–
Fc1cccc(Cl)c1CCNC(=S)Nc1nccs1,50 nM,6 nM,111 µM
O=[N+]([O-])c1ccccc1CCNC(=S)Nc1nccs1,1100 nM,150 nM,123 µM
S=C(NCCc1ccccn1)Nc1nccs1,1300 nM,200 nM,76 µM
CCOc1cccc(F)c1CCNC(=S)Nc1nccs1,200 nM,10 nM,37 µM
Fc1ccc(CCNC(=S)Nc2nccs2)cc1,3300 nM,1000 nM,78 µM
O=C(NCCc1ccccc1)Nc1nccs1,> 10000 nM,> 10000 nM,113 µM
S=C(NCCc1ccccc1)Nc1cnccn1,> 10000 nM,3900 nM,> 390 µM
CCCOc1cccc(CCNC(=S)Nc2nccs2)c1,2200 nM,200 nM,75 µM
Cn1cccc1CC/N=C(\S)Nc1nccs1,> 10000 nM,1900 nM,143 µM

Structure (SMILES),ED50 [1],IC50 [2],CD50 [3]
Cc1ccccc1CCNC(=S)Nc1nccs1,950 nM,80 nM,72 µM
S=C(NCc1ccccc1)Nc1nccs1,> 10000 nM,1200 nM,120 µM
[N-]=[N+]=Nc1ccccc1CCNC(=S)Nc1nccs1,–,30 nM,–
Fc1cccc(CCNC(=S)Nc2nccs2)c1,250 nM,150 nM,78 µM
COc1ccc(CCNC(=S)Nc2nccs2)cc1,5500 nM,350 nM,68 µM
N#Cc1csc(NC(=S)NCCc2ccccc2)n1,200 nM,200 nM,–
S=C(NCCc1cccc(Oc2ccccc2)c1)Nc1nccs1,2800 nM,1100 nM,14 µM
CCCc1csc(NC(=S)NCCc2ccccc2)n1,1600 nM,350 nM,> 330 µM
S=C(NCCc1ccco1)Nc1nccs1,5200 nM,650 nM,89 µM
S=C(NCCc1ccccc1)Nc1ncccc1Br,> 10000 nM,> 10000 nM,297 µM
CC(C)c1csc(NC(=S)NCCc2ccccc2)n1,1300 nM,200 nM,> 330 µM
S=C(NCCCc1ccccc1)Nc1nccs1,> 10000 nM,4500 nM,> 360 µM
CCc1csc(NC(=S)NCCc2ccccc2)n1,700 nM,600 nM,> 340 µM
CN(/C(S)=N/CCc1ccccc1)c1nccs1,10000 nM,1500 nM,65 µM
S=C(NCCc1ccccc1)Nc1nncs1,5300 nM,1900 nM,–
S=C(NCCc1ccncc1)Nc1nccs1,> 10000 nM,> 10000 nM,113 µM
CN(CCc1ccccc1)/C(S)=N\c1nccs1,> 10000 nM,> 10000 nM,29 µM
S=C(NCCc1ccccc1Cl)Nc1nccs1,400 nM,600 nM,100 µM
S=C(NCCc1cccnc1)Nc1nccs1,6400 nM,> 10000 nM,83 µM
COc1cccc(F)c1CCNC(=S)Nc1nccs1,300 nM,10 nM,51 µM
S=C(NCCc1ccccc1)Nc1nccs1,1300 nM,900 nM,–
